Experimental data published in ChEMBL document CHEMBL1124533, “Inhibition of human leukocyte elastase by derivatives of N-hydroxysuccinimide. A structure-activity-relationship study” (J Med Chem, 1989).
Values belong to the compound of their own block, whether it stands above or below them. The source made the active and inactive calls. No cut-off for these calls is given here.

Key:
[1] = target: T1, Neutrophil elastase (Homo sapiens) (UniProt P08246); test: Catalytic rate constant (Kobs/[I]) against human leukocyte elastase was determined
T1 sequence (whole entry): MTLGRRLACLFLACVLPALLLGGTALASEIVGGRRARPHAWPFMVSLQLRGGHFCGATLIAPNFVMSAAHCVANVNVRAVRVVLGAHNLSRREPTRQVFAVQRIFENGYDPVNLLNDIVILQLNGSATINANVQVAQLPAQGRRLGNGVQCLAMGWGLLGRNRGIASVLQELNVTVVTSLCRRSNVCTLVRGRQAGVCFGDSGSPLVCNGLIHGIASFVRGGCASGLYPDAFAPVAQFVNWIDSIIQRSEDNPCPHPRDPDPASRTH
Outline: (§1)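 Human leukocyte elastase (10 μL of 2.23 × 10⁻⁵ M stock in 0.05 M sodium acetate, pH 5.5) preincubated with inhibitor (20 μL of 2.23 × 10⁻² M DMSO stock) in HEPES pH 7.2, 1 mL total, thermostated. Aliquots withdrawn over time into MeOSuc-Ala-Ala-Pro-Val-pNA; A410 read for 2 min after 30 s. kobs from ln(vt/v0) vs t, divided by [I]; mean of two determinations.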

[2] = target: T1, Neutrophil elastase (Homo sapiens); test: Catalytic rate constant (Kobs/[I]) against human leukocyte elastase was determined; Inactive; outline: as §1

SMILES: CCCCCCCCS(=O)(=O)ON1C(=O)CC(Cc2ccccc2)C1=O (stereo unspecified)
K obs / 1 [1]: 1270 M⁻¹ s⁻¹

SMILES: O=C1CC(Cc2ccccc2)C(=O)N1OS(=O)(=O)Cc1ccccc1 (stereo unspecified)
K obs / 1 [1]: 770 M⁻¹ s⁻¹

SMILES: O=C1CC(Cc2ccccc2)C(=O)N1OS(=O)(=O)c1ccc(F)cc1 (stereo unspecified)
K obs / 1 [1]: 1110 M⁻¹ s⁻¹

SMILES: CN(C)S(=O)(=O)ON1C(=O)CC(Cc2ccccc2)C1=O (stereo unspecified)
K obs / 1 [1]: 323 M⁻¹ s⁻¹

SMILES: Cc1ccc(S(=O)(=O)ON2C(=O)CC(Cc3ccccc3)C2=O)cc1 (stereo unspecified)
K obs / 1 [1]: 1610 M⁻¹ s⁻¹

SMILES: O=C1CCC(=O)N1OS(=O)(=O)/C=C/c1ccccc1
K obs / 1 [2]: inactive

SMILES: O=C1CC(Cc2ccccc2)C(=O)N1OS(=O)(=O)c1ccc(Br)cc1 (stereo unspecified)
K obs / 1 [1]: 1650 M⁻¹ s⁻¹

SMILES: CCCCS(=O)(=O)ON1C(=O)CC(Cc2ccccc2)C1=O (stereo unspecified)
K obs / 1 [1]: 1680 M⁻¹ s⁻¹

SMILES: O=C1CC(Cc2ccccc2C(F)(F)F)C(=O)N1OS(=O)(=O)/C=C/c1ccccc1 (stereo unspecified)
K obs / 1 [1]: 1860 M⁻¹ s⁻¹

SMILES: CS(=O)(=O)ON1C(=O)CC(Cc2ccccc2C(F)(F)F)C1=O (stereo unspecified)
K obs / 1 [1]: 189 M⁻¹ s⁻¹

SMILES: CS(=O)(=O)ON1C(=O)CC(Cc2cccc(C(F)(F)F)c2)C1=O (stereo unspecified)
K obs / 1 [1]: 217 M⁻¹ s⁻¹

SMILES: CC(C)C1CC(=O)N(OS(=O)(=O)/C=C/c2ccccc2)C1=O (stereo unspecified)
K obs / 1 [1]: > 100000 M⁻¹ s⁻¹

SMILES: CS(=O)(=O)ON1C(=O)CC(Cc2ccc(C(F)(F)F)cc2)C1=O (stereo unspecified)
K obs / 1 [1]: 84 M⁻¹ s⁻¹

SMILES: O=C1CC(Cc2ccccc2)C(=O)N1OS(=O)(=O)c1cccc(C(F)(F)F)c1 (stereo unspecified)
K obs / 1 [1]: 316 M⁻¹ s⁻¹

SMILES: O=C1CC(Cc2ccccc2)C(=O)N1OS(=O)(=O)/C=C/c1ccccc1 (stereo unspecified)
K obs / 1 [1]: 9430 M⁻¹ s⁻¹

SMILES: O=C1CC(Cc2ccccc2)C(=O)N1OS(=O)(=O)c1ccccc1 (stereo unspecified)
K obs / 1 [1]: 1170 M⁻¹ s⁻¹

SMILES: O=C1CC(Cc2ccccc2)C(=O)N1OS(=O)(=O)c1cccc2ccccc12 (stereo unspecified)
K obs / 1 [1]: 620 M⁻¹ s⁻¹

SMILES: O=C1CC(Cc2ccccc2)C(=O)N1OS(=O)(=O)c1ccc2ccccc2c1 (stereo unspecified)
K obs / 1 [1]: 1580 M⁻¹ s⁻¹

Other lines, results leading:

K obs / 1 [1]: 373 M⁻¹ s⁻¹
SMILES: CS(=O)(=O)ON1C(=O)CC(Cc2cccc(F)c2)C1=O (stereo unspecified)

K obs / 1 [1]: 361 M⁻¹ s⁻¹
SMILES: CC(C)CCC1CC(=O)N(OS(C)(=O)=O)C1=O (stereo unspecified)

K obs / 1 [1]: 1100 M⁻¹ s⁻¹
SMILES: CC(C)S(=O)(=O)ON1C(=O)CC(Cc2ccccc2)C1=O (stereo unspecified)

K obs / 1 [1]: 2250 M⁻¹ s⁻¹
SMILES: CC(C)CCC1CC(=O)N(OS(=O)(=O)/C=C/c2ccccc2)C1=O (stereo unspecified)

K obs / 1 [1]: 1050 M⁻¹ s⁻¹
SMILES: CS(=O)(=O)ON1C(=O)CC(Cc2ccccc2)C1=O (stereo unspecified)

K obs / 1 [1]: 3820 M⁻¹ s⁻¹
SMILES: CC(C)C1CC(=O)N(OS(C)(=O)=O)C1=O (stereo unspecified)

K obs / 1 [1]: > 100000 M⁻¹ s⁻¹
SMILES: CC(C)CC1CC(=O)N(OS(=O)(=O)/C=C/c2ccccc2)C1=O (stereo unspecified)

K obs / 1 [1]: 49300 M⁻¹ s⁻¹
SMILES: CC(C)CC1CC(=O)N(OS(C)(=O)=O)C1=O (stereo unspecified)
